Published values collected from several papers.
Compare with care: the assays were run in different laboratories. pEC50: −log10 of the molar value. Converted amounts (≈) assume the structure as drawn.

SMILES	tested on	test	test system	setting	quantity	result
CS(=O)(=O)c1ccc([C@@H](O)[C@@H](CF)NC(=O)C(Cl)Cl)cc1	Salmonella enterica	microbial growth	ENTERITIDIS	20 h, pH 7.2	MIC	8 µg/mL (≈ 22.3 µM)
O=c1cc(-c2ccc(O)c(O)c2)oc2cc(O)cc(O)c12	Helicobacter pylori	microbial growth, broth dilution		1.95 µg/mL	inhibition	89.3%
Cc1ccc(-c2nc3ccccc3s2)cc1NC(=O)c1cc([N+](=O)[O-])c(NC2CCN(C)CC2)cc1Cl	BJ	cell growth or viability, ATP luminescence			pEC50	< 5.04
O=C(O)c1ccc(O)cc1	Helicobacter pylori	microbial growth, broth dilution		125 µg/mL	inhibition	100%
COC(=O)c1cccc(Nc2nccc(NC3CCCCC3)n2)c1	BJ	cell growth or viability, ATP luminescence		72 h	pEC50	< 4.77
CN(C)[C@@H]1C(O)=C(C(N)=O)C(=O)[C@@]2(O)C(O)=C3C(=O)c4c(O)cccc4[C@@](C)(O)[C@H]3C[C@@H]12	Salmonella enterica	microbial growth		20 h, pH 5.5	MIC	1 µg/mL (≈ 2.25 µM)
CN(c1ccnc(Nc2cccc(-c3cccnc3)c2)n1)C1CCCCC1	BJ	cell growth or viability, ATP luminescence		72 h	pEC50	< 5.10
CCN1CCN(c2cc3c(cc2F)c(=O)c(C(=O)O)cn3C2CC2)CC1	Salmonella enterica	microbial growth	F98, TYPHIMURIUM	20 h, pH 7	MIC	0.0313 µg/mL (≈ 0.0871 µM)
CNc1ccnc(Nc2cccc(-c3cccnc3)c2)n1	BJ	cell growth or viability, ATP luminescence		72 h	pEC50	< 4.70
CC1(C)S[C@@H]2[C@H](NC(=O)[C@H](N)c3ccccc3)C(=O)N2[C@H]1C(=O)O	Salmonella enterica	microbial growth	F98, TYPHIMURIUM	20 h, pH 7.2	MIC	2 µg/mL (≈ 5.72 µM)
O=c1cc(-c2ccc(O)cc2)oc2cc(O)cc(O)c12	Helicobacter pylori	microbial growth, broth dilution		31.25 µg/mL	inhibition	100%
c1cncc(-c2cccc(Nc3nccc(NC4CCOCC4)n3)c2)c1	BJ	cell growth or viability, ATP luminescence		72 h	pEC50	< 4.62
